Experimental data taken from ChEMBL document CHEMBL1133761, “Structure-activity relationships of (E)-5-(2-bromovinyl)uracil and related pyrimidine nucleosides as antiviral agents for herpes viruses” (J Med Chem, 2000).

How the values were obtained:
[1] = Effective concentration to show 50% of activity was measured on herpes simplex virus-1 KOS strain cell culture.; assay type: functional, Human alphaherpesvirus 1
In short: (§1)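 Plaque reduction assay in Vero cells kept in RPMI 1640 with 10% FBS. HSV-1 was KOS strain and HSV-2 was strain 333. EC50 is based on the reduction in plaques.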

Human alphaherpesvirus 3 [2] = experiment: Effective concentration to show 50% of activity was measured on varicella zoster virus(VZV) cell culture; assay type: functional, organism-based
CCRF-CEM [3] = experiment: Dose that inhibited 50% cell growth of human T-lymphoid CEM cells compared with untreated control; assay type: functional
In short: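 CEM cells in log-phase growth were exposed to serial drug dilutions and kept for three generations, then counted by Coulter counter. ID50 is the dose giving 50% growth inhibition versus untreated control.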

[4] = Effective concentration to show 50% of activity was measured on herpes simplex virus-2 333 strain cell culture.; assay type: functional, Human alphaherpesvirus 2; in short: as §1
CCRF-CEM [5] = experiment: The mitochondrial toxicity was measured on human T-lymphoid CEM cells.; assay type: functional
In short: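 Human T-lymphoid CEM cells were incubated with drug at various concentrations, with medium and drug renewed on days 4 and 6, and harvested on day 8. DNA was extracted in TE (25 mM Tris pH 8.0, 1 mM EDTA), treated with RNase A and proteinase K, slot-blotted and probed with an mtDNA-specific probe.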

Human gammaherpesvirus 4 = experiment: Effective concentration to show 50% of activity was measured on Epstein Barr virus(EBV) cell culture; assay type: functional, organism-based
In short: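 EBV-producing H-1 cells were kept in RPMI 1640 with 10% FBS. Inhibition of viral growth was read as reduced viral DNA synthesis and expressed as EC50.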

Human alphaherpesvirus 3 [6] = experiment: The effective concentration to show 50% of activity was measured on varicella zoster virus(VZV) cell culture; assay type: functional, organism-based
In short: (§2)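 VZV Ellen strain was used. Antiviral effect was scored as inhibition of viral DNA synthesis and expressed as EC50.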

Human alphaherpesvirus 3 [7] = experiment: The effective concentration to show 50% of activity was measured on varicella zoster virus(Ellen) cell culture; assay type: functional, organism-based; in short: as §2
[8] = The effective concentration to show 50% of activity was measured on herpes simplex virus-1 with strain KOS cell culture.; assay type: functional, cell-based, Human alphaherpesvirus 1; in short: as §1

SMILES	EC50 [1] [µM]	EC50 (Human alphaherpesvirus 3 [2]; Human alphaherpesvirus 3) [µM]	ID50 (CCRF-CEM [3]) [µM]	EC50 [4] [µM]	ID50 (CCRF-CEM [5]) [µM]	EC50 (Human gammaherpesvirus 4; human gammaherpesvirus 4) [µM]	EC50 (Human alphaherpesvirus 3 [6]) [µM]	EC50 (Human alphaherpesvirus 3 [2]) [µM]	EC50 (Human gammaherpesvirus 4) [µM]	EC50 (Human alphaherpesvirus 3 [7]) [µM]	EC50 [8] [µM]
O=c1[nH]c(=O)n([C@H]2O[C@@H](CO)[C@H](O)[C@H]2F)cc1/C=C/Br	> 50	> 50	> 100	> 50	–	–	–	–	–	–	–
O=c1[nH]c(=O)n([C@H]2O[C@@H](CO)[C@H](O)[C@@H]2F)cc1/C=C/Br	> 50	> 50	> 100	> 50	–	–	–	–	–	–	–
O=c1[nH]c(=O)n([C@H]2CO[C@H](CO)O2)cc1/C=C/Cl	> 50	> 30	> 100	> 50	> 25	> 50	–	–	–	–	–
O=c1[nH]c(=O)n([C@@H]2CO[C@H](CO)O2)cc1/C=C/Br	36	0.07	> 100	> 50	> 200	0.59	–	–	–	–	–
O=c1[nH]c(=O)n(C2CS[C@@H](CO)O2)cc1/C=C/Br (stereo partly drawn)	> 50	–	> 100	> 50	–	–	–	–	–	–	–
O=c1[nH]c(=O)n([C@@H]2CO[C@@H](CO)O2)cc1/C=C/Br	> 50	> 30	> 100	> 50	–	> 50	–	–	–	–	–
O=c1[nH]c(=O)n([C@@H]2CO[C@H](CO)O2)cc1/C=C/Cl	18	0.15	> 100	> 50	> 200	0.49	–	–	–	–	–
O=c1[nH]c(=O)n([C@H]2CO[C@H](CO)O2)cc1/C=C/Br	> 50	> 30	> 100	> 50	> 25	> 50	–	–	–	–	–
O=c1[nH]c(=O)n([C@@H]2CO[C@H](CO)O2)cc1I	–	–	> 100	–	> 200	0.033	17	–	–	–	–
O=c1[nH]c(=O)n(C2CO[C@@H](CO)O2)cc1/C=C/Br (stereo partly drawn)	> 50	26	> 100	> 50	–	> 50	–	–	–	–	–
O=c1[nH]c(=O)n([C@@H]2CO[C@H](CO)O2)cc1/C=C/I	33	0.035	> 100	> 50	> 200	3.91	–	–	–	–	–
O=c1[nH]c(=O)n([C@H]2CO[C@H](CO)O2)cc1/C=C/I	> 50	> 30	> 100	> 50	> 25	> 50	–	–	–	–	–
O=c1[nH]c(=O)n([C@@H]2CO[C@H](CO)O2)cc1Br	–	> 30	> 100	–	> 200	0.19	–	–	–	–	–
O=c1[nH]c(=O)n([C@H]2O[C@@H](CO)[C@H](O)[C@H]2O)cc1/C=C/Br (stereo in doubt)	–	–	–	–	> 200	–	–	0.001	47	–	–
O=c1[nH]c(=O)n([C@H]2O[C@@H](CO)[C@H](O)[C@H]2O)cc1/C=C/Br (stereo in doubt; 4)	> 50	–	> 100	> 50	–	> 50	–	> 50	–	–	–
Nc1nc2c(ncn2COCCO)c(=O)[nH]1 [ACYCLOVIR]	13.6	–	> 100	–	> 200	19.7	–	–	–	–	–
O=c1[nH]c(=O)n([C@H]2C[C@H](O)[C@@H](CO)O2)cc1/C=C/Br [BRIVUDINE]	> 50	0.05	> 100	> 50	> 100	> 50	–	–	–	> 50	–
Nc1nc(O)c2ncn(CCC(CO)CO)c2n1 [PENCICLOVIR]	–	–	> 100	–	> 200	–	0.14	–	–	–	18
